The source made the active and inactive calls. The calls are words filed in the database; no cut-off is given here.
Tests used:
Tequatrovirus T4 = assay: Inhibition of T4 bacteriophage DNA polymerase assessed as inhibition of incorporation of dTTP into activated DNA primer after 60 mins
[1] = Growth inhibition of HUVEC cells after 72 hrs by WST-1 assay; format: cell-based; conditions: human
In short: (§1)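 Normal cells (HDF, HUVEC) were grown in Eagle's MEM with 4.5 g/L glucose, 10% FCS, 5 mM L-glutamine and penicillin/streptomycin, 37 °C, 5% CO2. Cells were seeded at 1 × 10^4 per well, cultured 12 h, then exposed to compound (0.5% DMSO final) for 72 h. Viability was read by WST-1 at 450/630 nm. GI50 given as mean ± SE of five experiments.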

HeLa = assay: Growth inhibition of human HeLa cells after 24 hrs by WST-1 assay; format: functional
In short: (§2)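 Cancer cells were grown in McCoy's 5A with 10% FBS and penicillin/streptomycin, 37 °C, 5% CO2. Cells were seeded at 1 × 10^4 per well, cultured 12 h, then given compound (10 mM DMSO stock diluted in medium, 0.5% DMSO) for 24 h. WST-1 was added for 4 h and absorbance read at 450/630 nm. GI50 given as mean ± SE, five independent experiments.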

[2] = Growth inhibition of HDF cells after 72 hrs by WST-1 assay; format: cell-based; conditions: human; in short: as §1
[3] = Inhibition of cauliflower DNA polymerase alpha assessed as inhibition of incorporation of dTTP into poly(dA)/oligo(dT)18 after 60 mins; design: species or system Brassica oleracea var. botrytis
In short: (§3)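 Compound in DMSO was sonicated for 30 s, then held with enzyme (0.05 units final) at 0 °C for 10 min in 50 mM Tris-HCl pH 7.5, 1 mM DTT, 50% glycerol, 0.1 mM EDTA. The mixture was added to the standard reaction mix with poly(dA)/oligo(dT)18 (A/T = 2/1) and dTTP, 37 °C, 60 min. Activity was relative to no-inhibitor control; mean ± SE, three independent experiments.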

Deoxyribonuclease-1 = Deoxyribonuclease-1 (Bos taurus, UniProt P00639); assay: Inhibition of bovine deoxyribonuclease 1 using [3H]-labelled DNA after 30 mins by agarose gel electrophoresis
Deoxyribonuclease-1, sequence (P00639 whole entry): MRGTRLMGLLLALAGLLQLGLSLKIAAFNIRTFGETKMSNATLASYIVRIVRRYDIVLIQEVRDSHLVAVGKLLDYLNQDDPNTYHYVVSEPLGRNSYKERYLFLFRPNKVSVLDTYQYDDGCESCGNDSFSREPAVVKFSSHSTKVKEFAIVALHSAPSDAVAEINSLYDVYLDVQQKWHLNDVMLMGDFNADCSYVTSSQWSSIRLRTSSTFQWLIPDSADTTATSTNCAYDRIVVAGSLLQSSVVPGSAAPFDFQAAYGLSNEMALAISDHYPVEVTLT

[4] = Inhibition of human DNA polymerase epsilon assessed as inhibition of incorporation of dTTP into poly(dA)/oligo(dT)18 after 60 mins; in short: as §3
A549 = assay: Growth inhibition of human A549 cells after 24 hrs by WST-1 assay; format: functional; conditions: A549, 24 h; in short: as §2
[5] = target: DNA polymerase eta (Homo sapiens) (UniProt Q9Y253); assay: Inhibition of C-terminal-His6-tagged human pol eta expressed in Escherichia coli assessed as inhibition of incorporation of dTTP into poly(dA)/oligo(dT)18 after 60 mins
DNA polymerase eta (Homo sapiens), sequence (Q9Y253 whole entry, looked up): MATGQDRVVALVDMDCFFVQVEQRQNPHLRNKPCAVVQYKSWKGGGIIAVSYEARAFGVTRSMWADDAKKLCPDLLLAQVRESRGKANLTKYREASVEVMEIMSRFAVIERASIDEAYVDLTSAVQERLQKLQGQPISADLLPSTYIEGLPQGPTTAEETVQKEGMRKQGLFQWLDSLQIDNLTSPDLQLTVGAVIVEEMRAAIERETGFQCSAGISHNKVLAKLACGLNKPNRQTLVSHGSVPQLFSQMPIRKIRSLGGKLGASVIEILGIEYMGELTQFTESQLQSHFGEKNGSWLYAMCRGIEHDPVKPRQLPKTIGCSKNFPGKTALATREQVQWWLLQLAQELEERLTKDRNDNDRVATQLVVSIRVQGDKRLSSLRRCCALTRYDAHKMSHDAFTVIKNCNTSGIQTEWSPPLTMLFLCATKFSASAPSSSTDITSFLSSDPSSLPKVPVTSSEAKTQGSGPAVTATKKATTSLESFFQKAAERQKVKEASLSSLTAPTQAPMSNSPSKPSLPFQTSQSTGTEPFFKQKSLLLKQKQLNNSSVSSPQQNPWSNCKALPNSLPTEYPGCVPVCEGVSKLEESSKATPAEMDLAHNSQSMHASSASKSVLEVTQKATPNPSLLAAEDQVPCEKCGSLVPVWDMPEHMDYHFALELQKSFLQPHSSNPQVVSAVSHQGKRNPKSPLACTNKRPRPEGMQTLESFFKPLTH

[6] = Inhibition of human His6-tagged DNA polymerase gamma expressed using baculovirus assessed as inhibition of incorporation of dTTP into poly(dA)/oligo(dT)18 after 60 mins; in short: as §3
HCT-116 = assay: Growth inhibition of against human HCT116 cells after 24 hrs by WST-1 assay; format: functional; conditions: HCT-116, 24 h; in short: as §2
DNA polymerase beta = DNA polymerase beta (Rattus norvegicus, UniProt P06766); assay: Inhibition of rat DNA polymerase beta expressed in Escherichia coli JMpbeta5 assessed as inhibition of incorporation of dTTP into poly(dA)/oligo(dT)18 after 60 mins; in short: as §3
[7] = target: DNA-directed DNA/RNA polymerase mu (Homo sapiens, UniProt Q9NP87); assay: Inhibition of human His-tagged recombinant DNA polymerase mu expressed in Escherichia coli BL21 assessed as inhibition of incorporation of dTTP into poly(dA)/oligo(dT)18 after 60 mins; in short: as §3
DNA-directed DNA/RNA polymerase mu, sequence (Q9NP87 whole entry): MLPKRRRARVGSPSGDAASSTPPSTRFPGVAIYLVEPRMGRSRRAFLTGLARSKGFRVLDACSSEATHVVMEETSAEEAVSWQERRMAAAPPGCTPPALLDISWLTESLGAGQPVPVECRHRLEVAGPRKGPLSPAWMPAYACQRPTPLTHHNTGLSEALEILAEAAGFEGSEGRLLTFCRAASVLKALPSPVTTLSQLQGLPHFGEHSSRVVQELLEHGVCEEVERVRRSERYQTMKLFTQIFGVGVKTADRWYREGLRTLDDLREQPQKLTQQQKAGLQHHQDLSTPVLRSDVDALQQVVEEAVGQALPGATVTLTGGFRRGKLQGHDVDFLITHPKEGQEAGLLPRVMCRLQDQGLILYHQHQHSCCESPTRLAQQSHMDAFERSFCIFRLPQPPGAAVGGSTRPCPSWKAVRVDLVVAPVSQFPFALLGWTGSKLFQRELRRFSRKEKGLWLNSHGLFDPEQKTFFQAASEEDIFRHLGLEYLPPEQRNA

DNA polymerase kappa = target: T1, DNA polymerase kappa (Homo sapiens, UniProt Q9UBT6); assay: Inhibition of human C-terminal-His6-tagged DNA polymerase kappa expressed in Escherichia coli assessed as inhibition of incorporation of dTTP into poly(dA)/oligo(dT)18 after 60 mins; in short: as §3
T1 sequence (Q9UBT6 whole entry): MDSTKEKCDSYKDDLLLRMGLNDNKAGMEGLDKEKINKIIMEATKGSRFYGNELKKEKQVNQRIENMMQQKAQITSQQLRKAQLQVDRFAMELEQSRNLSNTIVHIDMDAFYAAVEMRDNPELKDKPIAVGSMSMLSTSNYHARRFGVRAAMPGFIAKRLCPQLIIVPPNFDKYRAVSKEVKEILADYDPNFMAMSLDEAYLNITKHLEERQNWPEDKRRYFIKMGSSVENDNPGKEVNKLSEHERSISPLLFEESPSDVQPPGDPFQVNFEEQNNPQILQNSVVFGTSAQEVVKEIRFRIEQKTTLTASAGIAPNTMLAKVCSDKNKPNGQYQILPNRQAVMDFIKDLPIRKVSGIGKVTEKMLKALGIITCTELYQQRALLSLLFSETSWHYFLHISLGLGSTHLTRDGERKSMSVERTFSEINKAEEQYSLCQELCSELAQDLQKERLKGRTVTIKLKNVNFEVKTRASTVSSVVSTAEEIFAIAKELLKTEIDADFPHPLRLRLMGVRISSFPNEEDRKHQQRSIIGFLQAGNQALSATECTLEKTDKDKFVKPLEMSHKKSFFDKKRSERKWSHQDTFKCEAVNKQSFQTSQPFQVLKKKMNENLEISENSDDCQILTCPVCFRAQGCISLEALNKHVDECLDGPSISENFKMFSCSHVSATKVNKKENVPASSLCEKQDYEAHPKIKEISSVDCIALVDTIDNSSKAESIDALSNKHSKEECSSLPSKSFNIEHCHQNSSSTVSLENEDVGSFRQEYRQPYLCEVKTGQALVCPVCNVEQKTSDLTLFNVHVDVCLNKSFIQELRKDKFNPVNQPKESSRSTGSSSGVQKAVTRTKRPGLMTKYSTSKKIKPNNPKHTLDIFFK

[8] = Inhibition of T7 RNA polymerase assessed as inhibition of incorporation of [3H]UTP after 30 mins by liquid scintillation counting; design: species or system Escherichia phage T7
[9] = Inhibition of Escherichia coli polymerase DNA polymerase 1 klenow fragment assessed as inhibition of incorporation of dTTP into poly(dA)/oligo(dT)18 after 60 mins; in short: as §3
[10] = target: DNA nucleotidylexotransferase (Bos taurus, UniProt P06526); assay: Inhibition of calf TdT assessed as inhibition of incorporation of dTTP into oligo(dT)18(3'OH) after 60 mins
DNA nucleotidylexotransferase, sequence (P06526 whole entry): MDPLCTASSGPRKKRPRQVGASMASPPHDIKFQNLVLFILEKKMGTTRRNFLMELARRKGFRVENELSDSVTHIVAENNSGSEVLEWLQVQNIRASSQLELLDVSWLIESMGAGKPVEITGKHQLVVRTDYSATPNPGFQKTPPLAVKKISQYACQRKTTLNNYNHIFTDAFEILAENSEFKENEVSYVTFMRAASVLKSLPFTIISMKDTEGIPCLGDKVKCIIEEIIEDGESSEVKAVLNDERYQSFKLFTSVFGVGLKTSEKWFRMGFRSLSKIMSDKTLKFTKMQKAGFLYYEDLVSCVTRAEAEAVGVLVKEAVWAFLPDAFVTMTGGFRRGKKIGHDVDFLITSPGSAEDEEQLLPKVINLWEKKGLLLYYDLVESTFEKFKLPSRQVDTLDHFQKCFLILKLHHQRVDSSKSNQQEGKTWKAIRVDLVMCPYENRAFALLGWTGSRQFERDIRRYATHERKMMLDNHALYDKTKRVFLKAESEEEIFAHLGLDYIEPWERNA
In short: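 Enzyme (0.05 units) was preincubated with compound in DMSO at 0 °C for 10 min in Tris-HCl pH 7.5/DTT/glycerol/EDTA buffer, then reacted at 37 °C for 60 min. Substrates were poly(rA)/oligo(dT)18 (A/T = 2/1) plus dTTP for HIV-1 RT, and oligo(dT)18 (3′-OH) primer plus dTTP for calf thymus TdT. Activity was relative to uninhibited control; mean ± SE of three experiments.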

[11] = target: Inosine-5'-monophosphate dehydrogenase 2 (Mus musculus, UniProt P24547); assay: Inhibition of mouse IMP dehydrogenase 2
Inosine-5'-monophosphate dehydrogenase 2, sequence (P24547 whole entry): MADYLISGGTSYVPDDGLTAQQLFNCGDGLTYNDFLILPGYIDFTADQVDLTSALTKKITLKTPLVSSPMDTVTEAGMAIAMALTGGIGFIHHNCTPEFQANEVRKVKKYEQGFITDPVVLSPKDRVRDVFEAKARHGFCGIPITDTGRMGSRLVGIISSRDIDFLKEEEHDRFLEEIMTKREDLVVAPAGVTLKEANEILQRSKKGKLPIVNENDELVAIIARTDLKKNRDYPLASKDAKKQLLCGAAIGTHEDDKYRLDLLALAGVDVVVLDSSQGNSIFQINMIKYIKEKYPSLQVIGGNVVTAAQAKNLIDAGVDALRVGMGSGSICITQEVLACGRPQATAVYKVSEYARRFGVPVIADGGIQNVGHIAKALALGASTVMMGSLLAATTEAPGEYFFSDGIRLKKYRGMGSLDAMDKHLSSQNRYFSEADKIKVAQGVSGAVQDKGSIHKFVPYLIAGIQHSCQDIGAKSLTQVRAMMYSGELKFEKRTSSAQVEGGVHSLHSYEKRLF

## C/C=C/C1=CC2=CC(=O)[C@@](C)(O)[C@@H](OC(=O)c3c(C)cc(O)cc3O)[C@@H]2CO1
Tequatrovirus T4
  inhibition: inactive
[1]
  GI50 at 72 h: > 200 µM
HeLa
  GI50: 68.8 µM
[2]
  GI50 at 72 h: > 200 µM
[3]
  IC50: > 200 µM
Deoxyribonuclease-1
  IC50: > 200 µM
[4]
  IC50: 65.6 µM
A549
  GI50: 65.7 µM
[5]
  IC50: 63.1 µM
[6]
  IC50: 67.3 µM
HCT-116
  GI50: 64.6 µM
DNA polymerase beta
  IC50: > 200 µM
[7]
  IC50: > 200 µM
DNA polymerase kappa
  IC50: 59.8 µM
[8]
  IC50: > 200 µM
[9]
  IC50: > 200 µM
[10]
  IC50: > 200 µM
[11]
  IC50: > 200 µM

## C/C=C/C1=CC2=CC(=O)[C@@](C)(OC(=O)c3c(C)cc(O)cc3O)[C@@H](O)[C@@H]2CO1 [PINOPHILIN A]
Tequatrovirus T4
  inhibition: inactive
[1]
  GI50 at 72 h: > 200 µM
HeLa
  GI50: 55.6 µM
[2]
  GI50 at 72 h: > 200 µM
[3]
  IC50: > 200 µM
Deoxyribonuclease-1
  IC50: > 200 µM
[4]
  IC50: 52 µM
A549
  GI50: 52.5 µM
[5]
  IC50: 50.9 µM
[6]
  IC50: 55.6 µM
HCT-116
  GI50: 51.3 µM
DNA polymerase beta
  IC50: > 200 µM
[7]
  IC50: > 200 µM
DNA polymerase kappa
  IC50: 48.6 µM
[8]
  IC50: > 200 µM
[9]
  IC50: > 200 µM
[10]
  IC50: > 200 µM
[11]
  IC50: > 200 µM

## Cc1cc(O)cc(O)c1C(=O)O[C@H]1[C@@H]2COC(/C=C/CO)=CC2=CC(=O)[C@@]1(C)O [PINOPHILIN B]
Tequatrovirus T4
  inhibition: inactive
[1]
  GI50 at 72 h: > 200 µM
HeLa
  GI50: 99 µM
[2]
  GI50 at 72 h: > 200 µM
[3]
  IC50: > 200 µM
Deoxyribonuclease-1
  IC50: > 200 µM
[4]
  IC50: 93.9 µM
A549
  GI50: 93.1 µM
[5]
  IC50: 92.1 µM
[6]
  IC50: 93.7 µM
HCT-116
  GI50: 92.5 µM
DNA polymerase beta
  IC50: > 200 µM
[7]
  IC50: > 200 µM
DNA polymerase kappa
  IC50: 88.9 µM
[8]
  IC50: > 200 µM
[9]
  IC50: > 200 µM
[10]
  IC50: > 200 µM
[11]
  IC50: > 200 µM
